Measured values reported in ChEMBL document CHEMBL4118175, “Anti-allergic inflammatory components from Sanguisorba officinalis L” (Bioorg Med Chem Lett, 2018).
Calls of active or inactive are those of the source. No cut-off for these calls is given here.

How the values were obtained:
RBL-2H3 [1] = assay: Anti-inflammatory activity in PMA/A23187-stimulated rat RBL2H3 cells assessed as reduction of IL4 secretion preincubated for 2 hrs followed by PMA/A23187 stimulation for 18 hrs by ELISA; type: functional, cell-based
Summary of the method: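 Cells plated overnight, pretreated 2 h, then stimulated with 30 ng/mL PMA plus 350 ng/mL A23187 for 18 h; supernatant IL-4 by ELISA kit; triplicate, mean ± SEM.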

RBL-2H3 [2] = assay: Cytotoxicity against rat RBL2H3 cells at 5 and 20 uM after 24 hrs by MTS assay; type: cell-based; conditions: rbl-2h3, 24 h
Summary of the method: (§1)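 RBL-2H3 (seeded overnight) or RAW264.7 cells exposed to 5 and 20 µM samples for 24 h; viability by MTS; three independent experiments, mean ± SEM.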

RAW264.7 [3] = assay: Cytotoxicity against mouse RAW264.7 cells at 5 and 20 uM after 24 hrs by MTS assay; type: cell-based; conditions: raw264.7, 24 h; summary of the method: as §1
RBL-2H3 [4] = assay: Anti-inflammatory activity in PMA/A23187-stimulated rat RBL2H3 cells assessed as reduction of beta-hexosaminidase secretion preincubated for 1 hr followed by PMA/A23187 stimulation for 1 hr using 4-nitrophenyl-N-acetyl-beta-D-glucosaminide substrate; type: functional, cell-based
Summary of the method: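 After overnight plating, cells pretreated 1 h then stimulated with 30 ng/mL PMA plus 350 ng/mL A23187 for 1 h; supernatants collected for β-hexosaminidase detection; triplicate, mean ± SEM.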

RBL-2H3 [5] = assay: Anti-inflammatory activity in IgE sensitized and DNP-BSA-stimulated rat RBL2H3 cells assessed as reduction of IL4 secretion preincubated for 2 hrs followed by DNP-BSA stimulation for 18 hrs by ELISA; type: functional, cell-based
Summary of the method: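 IgE-sensitized cells (overnight, 37 °C) pretreated with compounds 2 h, then challenged with 1 µg/mL DNP-BSA for 18 h; IL-4 in supernatant quantified by ELISA kit. Cells seeded in 48-well plates overnight; triplicate, mean ± SEM.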

[6] = molecular target: Transcription factor p65 (Homo sapiens) (UniProt Q04206); assay: Inhibition of PMA-induced NFkappaB P65 activation (unknown origin) expressed in human HEK293T cells transfected with pNF-kappaB-SEAP preincubated for 2 hrs followed by PMA stimulation measured after overnight incubation by NFkappaB reporter gene assay; type: cell-based
Sequence of Transcription factor p65 (Homo sapiens) (Q04206 whole entry): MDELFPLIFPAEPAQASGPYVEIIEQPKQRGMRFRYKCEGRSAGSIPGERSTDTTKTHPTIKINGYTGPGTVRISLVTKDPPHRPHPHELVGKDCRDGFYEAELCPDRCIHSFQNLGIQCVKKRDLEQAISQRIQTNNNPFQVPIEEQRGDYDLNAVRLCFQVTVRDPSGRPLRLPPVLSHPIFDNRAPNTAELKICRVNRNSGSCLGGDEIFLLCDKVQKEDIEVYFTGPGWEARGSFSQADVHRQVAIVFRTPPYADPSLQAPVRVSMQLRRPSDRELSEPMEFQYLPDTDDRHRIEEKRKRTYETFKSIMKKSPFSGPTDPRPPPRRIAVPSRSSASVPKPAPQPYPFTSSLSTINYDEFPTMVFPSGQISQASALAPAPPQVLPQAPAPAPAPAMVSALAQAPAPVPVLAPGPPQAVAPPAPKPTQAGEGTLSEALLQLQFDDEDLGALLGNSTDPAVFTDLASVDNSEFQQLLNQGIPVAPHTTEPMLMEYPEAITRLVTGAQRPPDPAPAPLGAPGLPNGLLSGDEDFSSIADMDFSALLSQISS
Summary of the method: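 293T cells carrying pNFκB-SEAP reporter plasmid, pretreated with samples then PMA-stimulated; NF-κB transcription read as SEAP; triplicate, mean ± SEM.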

[7] = molecular target: Transcription factor p65 (Mus musculus) (UniProt Q04207); assay: Inhibition of NFkappaB nuclear translocation in LPS-stimulated mouse RAW264.7 cells at 20 uM pretreated for 2 hrs followed by LPS-induction by DAPI-staining based immunofluorescence microscopic method; type: cell-based
Sequence of Transcription factor p65 (Mus musculus) (Q04207 whole entry): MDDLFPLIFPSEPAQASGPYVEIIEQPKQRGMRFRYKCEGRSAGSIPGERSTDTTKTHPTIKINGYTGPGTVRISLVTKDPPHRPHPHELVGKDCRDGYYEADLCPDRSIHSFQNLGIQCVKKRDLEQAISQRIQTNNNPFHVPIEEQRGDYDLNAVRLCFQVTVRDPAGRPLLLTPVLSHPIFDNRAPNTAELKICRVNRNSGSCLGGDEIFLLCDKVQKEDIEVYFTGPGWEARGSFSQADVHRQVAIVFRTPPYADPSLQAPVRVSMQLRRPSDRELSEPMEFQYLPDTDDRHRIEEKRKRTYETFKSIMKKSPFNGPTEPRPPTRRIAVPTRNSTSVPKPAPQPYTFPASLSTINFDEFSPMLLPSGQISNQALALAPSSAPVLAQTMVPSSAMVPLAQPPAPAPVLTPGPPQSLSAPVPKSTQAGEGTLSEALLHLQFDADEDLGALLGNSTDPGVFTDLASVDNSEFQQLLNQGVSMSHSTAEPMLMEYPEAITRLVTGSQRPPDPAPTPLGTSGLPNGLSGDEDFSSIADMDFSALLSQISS
Summary of the method: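 Cells in eight-well glass chambers preincubated 2 h with samples (20 µM) or Bay 11-7082 before LPS 1 µg/mL; immunostaining with polyclonal anti-p65 and Alexa Fluor 488 secondary to view nuclear translocation.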

RAW264.7 [8] = assay: Anti-inflammatory activity in mouse RAW264.7 cells assessed as inhibition of LPS-induced TNF-alpha production at 20 uM preincubated for 2 hrs followed by LPS addition measured after 24 hrs by ELISA; type: functional, cell-based
Summary of the method: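 Cells pretreated 2 h with compounds (20 µM) before LPS (500 ng/mL) for 24 h; supernatant TNF-α by ELISA kit; triplicate, mean ± SEM.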

RAW264.7 [9] = assay: Anti-inflammatory activity in mouse RAW264.7 cells assessed as inhibition of LPS-induced nitric oxide production preincubated for 2 hrs followed by LPS addition measured after 24 hrs by Griess method; type: functional, cell-based
Summary of the method: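 Following 2 h sample pretreatment, LPS added for 24 h; supernatant NO read with Griess reagent; triplicate, mean ± SEM.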

RAW264.7 [10] = assay: Anti-inflammatory activity in mouse RAW264.7 cells assessed as reduction in LPS-stimulated iNOS protein expression at 20 uM preincubated for 2 hrs followed by LPS addition measured after 18 hrs by Western blot analysis; type: functional, cell-based
Summary of the method: (§2)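 Pretreatment 2 h with samples (20 µM) then LPS 200 ng/mL for 18 h; COX-2 and iNOS protein by Western blot.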

RAW264.7 [11] = assay: Anti-inflammatory activity in mouse RAW264.7 cells assessed as reduction in LPS-stimulated COX2 protein expression at 20 uM preincubated for 2 hrs followed by LPS addition measured after 18 hrs by Western blot analysis; type: functional, cell-based; summary of the method: as §2

SMILES	Activity (RBL-2H3 [1])	Activity (RBL-2H3 [2])	Activity (RAW264.7 [3])	Activity (RBL-2H3 [4])	Activity (RBL-2H3 [5])	inhibition [6]	NFkappaB nuclear translocation inhibition (qualitative call) [7]	Activity (RAW264.7 [8])	Activity (RAW264.7 [9])	Activity (RAW264.7 [10])	Activity (RAW264.7 [11])
CC(CCCC(C)(C)O)CCO[C@@H]1O[C@H](CO[C@@H]2O[C@@H](CO)[C@H](O)[C@H]2O)[C@@H](O)[C@H](O)[C@H]1O (stereo not given in full)	Dose-dependent effect	Non-Toxic	Non-Toxic	Active	Dose-dependent effect	Dose-dependent effect	Active	Active	Active	Active	Active
C[C@@H]1CC[C@]2(C(=O)O)CC[C@]3(C)C(=CC[C@@H]4[C@@]5(C)CC[C@H](O[C@@H]6OC[C@H](O)[C@H](O)[C@H]6O)C(C)(C)[C@@H]5CC[C@]43C)[C@@H]2[C@]1(C)O	Dose-dependent effect	Non-Toxic	Non-Toxic	Active	Dose-dependent effect	Dose-dependent effect	Active	Active	Active	–	–
C[C@@H]1CC[C@]2(C(=O)O[C@@H]3O[C@H](CO)[C@@H](O)[C@H](O)[C@H]3O)CC[C@]3(C)C(=CC[C@@H]4[C@@]5(C)C[C@@H](O)[C@@H](O)C(C)(C)[C@@H]5CC[C@]43C)[C@@H]2[C@]1(C)O	Dose-dependent effect	Non-Toxic	Non-Toxic	Active	Dose-dependent effect	–	–	Active	–	–	–
Cc1ccc(S(=O)(=O)/C=C/C#N)cc1	–	–	–	–	–	–	Active	–	–	–	–
COc1cc2c(=O)oc3c(OC)c(OC)cc4c(=O)oc(c1O)c2c34	–	Toxic	Toxic	–	–	–	–	–	–	–	–
C=CCc1ccc(O[C@@H]2O[C@H](CO[C@@H]3OC[C@@H](O)[C@H](O)[C@H]3O)[C@@H](O)[C@H](O)[C@H]2O)cc1	Dose-dependent effect	Non-Toxic	Non-Toxic	Active	Dose-dependent effect	–	–	Active	Active	Active	Active
Cc1ccc(-c2cc(C(F)(F)F)nn2-c2ccc(S(N)(=O)=O)cc2)cc1	–	–	–	–	–	–	–	–	–	–	Active
CC1=C2C3=CC[C@@H]4[C@@]5(C)CC[C@H](O[C@@H]6OC[C@H](O)[C@H](O)[C@H]6O)C(C)(C)[C@@H]5CC[C@@]4(C)[C@]3(C)CC[C@@]2(C(=O)O[C@@H]2O[C@H](CO)[C@@H](O)[C@H](O)[C@H]2O)CC[C@H]1C	Dose-dependent effect	Non-Toxic	Non-Toxic	Active	Dose-dependent effect	Dose-dependent effect	Active	Active	Active	Active	Active
